Reference: ChEMBL document CHEMBL3817728, “Synthesis, Evaluation, and Mechanism Study of Novel Indole-Chalcone Derivatives Exerting Effective Antitumor Activity Through Microtubule Destabilization in Vitro and in Vivo” (J Med Chem, 2016)

Columns and labels:
HeLa = experiment: Cytotoxicity against human HeLa cells assessed as cell viability after 48 hrs by MTT assay; assay type: functional, cell-based
Summary of the method: (§1)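 Cancer cell lines treated with compound for 48 h, and viability read by MTT assay. IC50 given as mean ± SD from at least three independent experiments.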

[1] = Cytotoxicity against human HCT8 cells assessed as cell viability after 48 hrs by MTT assay; assay type: functional, cell-based; details: HCT-8, 48 h; summary of the method: as §1
A2780 [2] = experiment: Cytotoxicity against human A2780 cells assessed as cell viability after 48 hrs by MTT assay; assay type: functional, cell-based; details: A2780, 48 h; summary of the method: as §1
[3] = Cytotoxicity against human Bel7402 cells assessed as cell viability after 48 hrs by MTT assay; assay type: functional, cell-based; details: Bel-7402, 48 h; summary of the method: as §1
A549 [4] = experiment: Cytotoxicity against human A549 cells assessed as cell viability after 48 hrs by MTT assay; assay type: functional, cell-based; details: A549, 48 h; summary of the method: as §1
MCF7 [5] = experiment: Cytotoxicity against human MCF7 cells assessed as cell viability after 48 hrs by MTT assay; assay type: functional, cell-based; details: MCF7, 48 h; summary of the method: as §1
[6] = Cytotoxicity against human MCF7/DX cells assessed as growth inhibition after 48 hrs by MTT assay; assay type: functional, cell-based
Summary of the method: (§2)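 Drug-resistant lines were tested by a 48 h MTT viability assay. IC50 was derived from dose-response curves and reported as mean ± SE of at least three independent experiments.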

[7] = Cytotoxicity against human HCT8/VCT cells assessed as growth inhibition after 48 hrs by MTT assay; assay type: functional, cell-based; summary of the method: as §2
HCT-8 = experiment: Resistance index, ratio of IC50 for human HCT8/VCT cells to IC50 for human HCT8 cells; assay type: functional
A549 [8] = experiment: Resistance index, ratio of IC50 for human A549/CDDP cells to IC50 for human A549 cells; assay type: functional
A2780 [9] = experiment: Resistance index, ratio of IC50 for human A2780/TAX cells to IC50 for human A2780 cells; assay type: functional
MCF7 [10] = experiment: Resistance index, ratio of IC50 for human MCF7/DX cells to IC50 for human MCF7 cells; assay type: functional
[11] = Cytotoxicity against human A2780/TAX cells assessed as growth inhibition after 48 hrs by MTT assay; assay type: functional, cell-based; summary of the method: as §2
[12] = Cytotoxicity against human A549/CDDP cells assessed as growth inhibition after 48 hrs by MTT assay; assay type: functional, cell-based; details: A549, 48 h; summary of the method: as §2
Tubulin = Tubulin (Sus scrofa, UniProt P02554+P02550); experiment: Inhibition of porcine brain tubulin polymerization measured every 60 secs for 60 mins by DAPI staining-based fluorescence assay
A549 [13] = experiment: Antitumor activity against human A549 cells xenografted in BALB/c nude mouse assessed as tumor growth inhibition at 30 mg/kg, ip administered every other day for 1 month measured every other day post dose relative to vehicle-treated control; assay type: functional; details: read-out: TGI

Row | IC50 (Tubulin) [µM] | SMILES | IC50 (HeLa) [µM] | IC50 [1] [µM] | IC50 (A2780 [2]) [µM] | IC50 [3] [µM] | IC50 (A549 [4]) [µM] | IC50 (MCF7 [5]) [µM] | IC50 [6] [µM] | IC50 [7] [µM] | Ratio IC50 (HCT-8) | Ratio IC50 (A549 [8]) | Ratio IC50 (A2780 [9]) | Ratio IC50 (MCF7 [10]) | IC50 [11] [µM] | IC50 [12] [µM] | inhibition in vivo at 30 mg/kg (A549 [13]) [%]
1 | – | C=Cn1cc(/C=C(\C)C(=O)c2cc(OC)c(OC)c(OC)c2)c2ccc(OC)cc21 | 0.067 | 0.079 | 0.049 | 0.091 | 0.089 | 0.064 | – | – | – | – | – | – | – | – | –
2 | – | COc1ccc2c(c1)c(/C=C(\C)C(=O)c1cc(OC)c(OC)c(OC)c1)cn2C | 0.235 | 0.726 | 0.427 | 0.356 | 0.331 | 0.548 | – | – | – | – | – | – | – | – | –
3 | – | COc1cc(C(=O)/C=C/c2ccc3c(ccn3C)c2)cc(OC)c1OC | 0.057 | 0.067 | 0.045 | 0.077 | 0.053 | 0.061 | – | – | – | – | – | – | – | – | –
4 | – | COc1cc(C(=O)/C(C)=C/c2c[nH]c3cccc(OC)c23)cc(OC)c1OC | > 1 | > 1 | > 1 | > 1 | > 1 | > 1 | – | – | – | – | – | – | – | – | –
5 | – | COc1ccc(C(=O)/C=C/c2cn(C)c3cccc(OC)c23)c2c1C=CC(C)(C)O2 | > 1 | > 1 | > 1 | > 1 | > 1 | > 1 | – | – | – | – | – | – | – | – | –
6 | – | CC[C@]1(O)C[C@H]2CN(CCc3c([nH]c4ccccc34)[C@@](C(=O)OC)(c3cc4c(cc3OC)N(C=O)[C@H]3[C@@](O)(C(=O)OC)[C@H](OC(C)=O)[C@]5(CC)C=CCN6CC[C@]43[C@@H]65)C2)C1 [VINCRISTINE] | – | 0.35 | 0.026 | – | 0.061 | 0.098 | 1.26 | 7.86 | 22.5 | 9.2 | 6.46 | 12.9 | 0.168 | 0.561 | –
7 | – | CCn1cc(/C=C(\C)C(=O)c2cc(OC)c(OC)c(OC)c2)c2ccc(OC)cc21 | 0.065 | 0.056 | 0.021 | 0.015 | 0.039 | 0.032 | – | – | – | – | – | – | – | – | –
8 | 3.48 | COc1ccc2c(/C=C/C(=O)c3cc(OC)c(OC)c(OC)c3)cn(C)c2c1 | 0.062 | 0.047 | 0.025 | 0.061 | 0.023 | 0.087 | – | – | – | – | – | – | – | – | –
9 | – | COc1ccc2c(/C=C/C(=O)c3ccc(OC)c4c3OC(C)(C)C=C4)cn(C)c2c1 | 0.093 | 0.087 | 0.061 | 0.097 | 0.058 | 0.045 | – | – | – | – | – | – | – | – | –
10 | – | COc1ccc2c(/C=C(\C)C(=O)c3cc(OC)c(OC)c(OC)c3)cn(CCO)c2c1 | 0.035 | 0.02 | 0.031 | 0.021 | 0.025 | 0.014 | – | – | – | – | – | – | – | – | –
11 | – | COc1ccc2c(/C=C(\C)C(=O)c3cc(OC)c(OC)c(OC)c3)cn(CCBr)c2c1 | 0.146 | 0.169 | 0.274 | 0.259 | 0.126 | 0.389 | – | – | – | – | – | – | – | – | –
12 | 4.39 | COc1ccc2c(/C=C/C(=O)c3ccc(OC)c4c3OC(C)(C)C=C4)c[nH]c2c1 | 0.049 | 0.077 | 0.041 | 0.078 | 0.055 | 0.056 | – | – | – | – | – | – | – | – | –
13 | – | CCCn1cc(/C=C(\C)C(=O)c2cc(OC)c(OC)c(OC)c2)c2ccc(OC)cc21 | 0.531 | 0.679 | 0.597 | 0.614 | 0.514 | 0.497 | – | – | – | – | – | – | – | – | –
14 | – | CC(=O)O[C@H]1C(=O)[C@@]2(C)[C@H]([C@H](OC(=O)c3ccccc3)[C@]3(O)C[C@H](OC(=O)[C@H](O)[C@@H](NC(=O)c4ccccc4)c4ccccc4)C(C)=C1C3(C)C)[C@]1(OC(C)=O)CO[C@@H]1C[C@@H]2O [PACLITAXEL] | – | 0.019 | 0.005 | – | – | – | 0.135 | 0.125 | – | – | – | – | 5.68 | 0.023 | –
15 | – | COc1ccc2c(c1)c(/C=C/C(=O)c1ccc(OC)c3c1OC(C)(C)C=C3)cn2C | 0.415 | 0.675 | 0.497 | 0.389 | 0.452 | 0.567 | – | – | – | – | – | – | – | – | –
16 | 5.06 | COc1ccc2[nH]cc(/C=C(\C)C(=O)c3cc(OC)c(OC)c(OC)c3)c2c1 | 0.078 | 0.048 | 0.032 | 0.096 | 0.074 | 0.033 | – | – | – | – | – | – | – | – | –

Row | IC50 (Tubulin) [µM] | SMILES | IC50 (HeLa) [µM] | IC50 [1] [µM] | IC50 (A2780 [2]) [µM] | IC50 [3] [µM] | IC50 (A549 [4]) [µM] | IC50 (MCF7 [5]) [µM] | IC50 [6] [µM] | IC50 [7] [µM] | Ratio IC50 (HCT-8) | Ratio IC50 (A549 [8]) | Ratio IC50 (A2780 [9]) | Ratio IC50 (MCF7 [10]) | IC50 [11] [µM] | IC50 [12] [µM] | inhibition in vivo at 30 mg/kg (A549 [13]) [%]
17 | – | COc1ccc(C(=O)/C=C/c2c[nH]c3cccc(OC)c23)c2c1C=CC(C)(C)O2 | > 1 | > 1 | > 1 | > 1 | > 1 | > 1 | – | – | – | – | – | – | – | – | –
18 | – | COc1ccc2[nH]cc(/C=C/C(=O)c3cc(OC)c(OC)c(OC)c3)c2c1 | > 1 | > 1 | > 1 | > 1 | > 1 | > 1 | – | – | – | – | – | – | – | – | –
19 | – | COc1cccc2c1C(=O)c1c(O)c3c(c(O)c1C2=O)C[C@@](O)(C(=O)CO)C[C@@H]3O[C@H]1C[C@H](N)[C@H](O)[C@H](C)O1 [DOXORUBICIN] | – | 1.17 | 0.98 | – | 2.17 | – | 50.4 | 1.51 | 1.29 | 1.44 | 3.35 | 49.4 | 3.29 | 3.14 | –
20 | – | COc1cc(C(=O)/C=C/c2cccc3[nH]ccc23)cc(OC)c1OC | 0.038 | 0.057 | 0.041 | 0.063 | 0.036 | 0.05 | – | – | – | – | – | – | – | – | –
21 | – | COc1ccc2c(/C=C(\C)C(=O)c3cc(OC)c(OC)c(OC)c3)cn(C)c2c1 | 0.031 | 0.061 | 0.034 | 0.028 | 0.041 | 0.042 | – | – | – | – | – | – | – | – | –
22 | 3.59 | COc1ccc2c(/C=C(\C)C(=O)c3cc(OC)c(OC)c(OC)c3)cn(CO)c2c1 | 0.013 | 0.017 | 0.021 | 0.009 | 0.008 | 0.019 | – | – | – | – | – | – | – | – | –
23 | – | COc1cc(C(=O)/C(C)=C/c2cn(C)c3cccc(OC)c23)cc(OC)c1OC | > 1 | > 1 | > 1 | > 1 | > 1 | > 1 | – | – | – | – | – | – | – | – | –
24 | – | COc1ccc(/C=C\c2cc(OC)c(OC)c(OC)c2)cc1OP(=O)(O)O [FOSBRETABULIN] | – | – | – | – | – | – | – | – | – | – | – | – | – | – | 52.2
25 | – | COc1cc2c(c(OC)c1OC)C/C(=C\c1cccc3[nH]ccc13)C2=O | 0.027 | 0.038 | 0.035 | 0.035 | 0.026 | 0.047 | – | – | – | – | – | – | – | – | –
26 | – | COc1ccc2c(/C=C/C(=O)c3cc(OC)c(OC)c(OC)c3)c[nH]c2c1 | 0.261 | 0.274 | 0.118 | 0.351 | 0.224 | 0.246 | – | – | – | – | – | – | – | – | –
27 | – | COc1ccc2c(c1)c(/C=C/C(=O)c1cc(OC)c(OC)c(OC)c1)cn2C | 0.531 | 0.315 | 0.283 | 0.256 | 0.164 | 0.231 | – | – | – | – | – | – | – | – | –
28 | – | COc1cc(C(=O)/C=C/c2ccc3[nH]ccc3c2)cc(OC)c1OC | 0.022 | 0.034 | 0.028 | 0.034 | 0.033 | 0.028 | – | – | – | – | – | – | – | – | –
29 | – | COc1cc(C(=O)/C=C/c2cn(C)c3cccc(OC)c23)cc(OC)c1OC | > 1 | > 1 | > 1 | > 1 | > 1 | > 1 | – | – | – | – | – | – | – | – | –
30 | – | COc1ccc2[nH]cc(/C=C/C(=O)c3ccc(OC)c4c3OC(C)(C)C=C4)c2c1 | 0.327 | 0.557 | 0.398 | 0.456 | 0.272 | 0.782 | – | – | – | – | – | – | – | – | –
31 | – | COc1cc(C(=O)/C=C/c2cccc3c2ccn3C)cc(OC)c1OC | 0.031 | 0.041 | 0.023 | 0.032 | 0.03 | 0.038 | – | – | – | – | – | – | – | – | –
32 | – | COc1cc(C(=O)/C=C/c2c[nH]c3cccc(OC)c23)cc(OC)c1OC | > 1 | > 1 | > 1 | > 1 | > 1 | > 1 | – | – | – | – | – | – | – | – | –
